Results collected from several papers.
Compare with care: the assays were run in different laboratories.
Target: Ephrin type-A receptor 1 (EPHA1, Homo sapiens, UniProt P21709)
Sequence (P21709 26-976, as in one of the studies): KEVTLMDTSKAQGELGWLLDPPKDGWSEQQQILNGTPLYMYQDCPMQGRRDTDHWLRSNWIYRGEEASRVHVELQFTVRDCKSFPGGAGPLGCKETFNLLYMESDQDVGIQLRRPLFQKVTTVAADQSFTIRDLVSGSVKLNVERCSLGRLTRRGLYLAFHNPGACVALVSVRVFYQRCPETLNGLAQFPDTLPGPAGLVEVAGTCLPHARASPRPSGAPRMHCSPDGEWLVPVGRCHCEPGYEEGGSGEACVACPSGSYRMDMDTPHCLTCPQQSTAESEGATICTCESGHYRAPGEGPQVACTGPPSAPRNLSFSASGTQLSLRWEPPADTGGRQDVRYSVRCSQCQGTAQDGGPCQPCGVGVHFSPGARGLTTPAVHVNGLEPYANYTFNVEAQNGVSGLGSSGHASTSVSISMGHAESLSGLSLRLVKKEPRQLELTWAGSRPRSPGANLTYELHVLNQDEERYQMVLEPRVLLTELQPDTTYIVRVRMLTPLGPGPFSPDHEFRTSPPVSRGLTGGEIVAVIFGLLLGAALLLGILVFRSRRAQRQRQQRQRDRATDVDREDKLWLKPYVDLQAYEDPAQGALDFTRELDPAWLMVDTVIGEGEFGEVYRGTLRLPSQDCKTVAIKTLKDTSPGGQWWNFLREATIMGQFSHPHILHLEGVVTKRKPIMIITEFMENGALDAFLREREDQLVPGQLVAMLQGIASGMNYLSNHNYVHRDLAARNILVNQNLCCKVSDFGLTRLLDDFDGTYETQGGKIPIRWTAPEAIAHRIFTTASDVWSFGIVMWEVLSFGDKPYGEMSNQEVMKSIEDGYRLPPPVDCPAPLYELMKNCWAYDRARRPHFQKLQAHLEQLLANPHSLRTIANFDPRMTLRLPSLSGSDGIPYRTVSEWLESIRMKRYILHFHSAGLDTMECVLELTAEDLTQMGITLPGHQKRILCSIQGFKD

CN(CCCC(F)(F)F)c1nccc(-c2cnn3ncccc23)n1
remaining binding (binding; 1 µM): 76%

C=CC(=O)N1CCC(C(=O)NCC(=O)N2CCN(c3nc(-c4cnc(N)nc4C(F)F)nc(N4CCOCC4)n3)CC2)CC1
remaining binding (binding, competition with immobilised ligand; 1 µM): 100%

CCN1CCN(Cc2ccc(C(=O)Nc3ccc(C)c(Oc4ccc5c(c4)CC(=O)N5)c3)cc2C(F)(F)F)CC1
remaining binding (binding, competition with immobilised ligand; 1 µM): 77%

COc1ccnn2ncc(-c3ccnc(N(C)C)n3)c12
remaining binding (binding; 1 µM): 100%

CC(=O)C1=C(C)N(c2cccc(C(F)(F)F)c2)C(=O)N[C@@H]1c1ccc(C#N)nc1
remaining binding (cell-free assay, competition with immobilised ligand; 1 µM): 100%

C[C@@H](c1ccc(-n2cnc3c(N)ncnc32)cc1)N1CCc2nn(C)c(Cc3ccccc3)c2C1=O
remaining binding (binding, competition with immobilised ligand; 0.1 µM): 87%

CSc1cccnc1N1CCN(Cc2nc3ccccc3[nH]2)CC1
remaining binding (cell-free assay, competition with immobilised ligand; 1 µM): 100%

O=C(c1ccc(Nc2nccc(-c3cc4ccccc4s3)n2)cc1)N1CCC(N2CCCC2)CC1
remaining binding (binding, competition with immobilised ligand; 1 µM): 32%

CCC(=O)N[C@H]1CC[C@@H](C(=O)N(C)c2ccc(-c3nc4ccccc4o3)cc2)C1
remaining binding (cell-free assay, competition with immobilised ligand; 1 µM): 100%

CN(C)c1ncc(F)c(-c2cnn3ncccc23)n1
remaining binding (binding; 1 µM): 98%

CCS(=O)(=O)c1cc2cc(C[C@@](O)(CC(C)(C)c3ccc(F)cc3C(N)=O)C(F)(F)F)[nH]c2cn1
remaining binding (cell-free assay, competition with immobilised ligand; 1 µM): 99%

O=C(NCCCN1CCOCC1)c1ccc(Nc2ncc(Cl)c(-c3ccc(Cl)s3)n2)cc1
remaining binding (binding, competition with immobilised ligand; 1 µM): 46%

O=C(Nc1c[nH]nc1C(=O)NC1CCNCC1)c1cc(F)cc(F)c1
remaining binding (binding, competition with immobilised ligand; 1 µM): 100%

O=C(c1ccc(Nc2ncc(Cl)c(-c3cc4ccccc4s3)n2)cc1)N1CCC(N2CCCC2)CC1
remaining binding (binding, competition with immobilised ligand; 1 µM): 16%

C[C@H]1CCN(c2nccc(-c3cnn4ncccc34)n2)C1
remaining binding (binding; 1 µM): 84%

COc1ccc2cc(OCC3(C(=O)O)CN(C(=O)c4ccc(F)cc4)C3)ccc2c1
remaining binding (cell-free assay, competition with immobilised ligand; 1 µM): 83%

CN(C)c1nccc(-c2cnc3ncccn23)n1
remaining binding (binding; 1 µM): 93%

COc1cnc(Nc2cccc(S(N)(=O)=O)c2)nc1N1CCN(c2ccccc2)CC1
remaining binding (binding, competition with immobilised ligand; 1 µM): 100%

N[C@@H]1CCN(c2nccc(-c3cnn4ncccc34)n2)C1
remaining binding (binding; 1 µM): 100%

Cc1nc(Cc2cccc(C(F)(F)F)c2)sc1-c1ccc(C(N)=O)nc1
remaining binding (cell-free assay, competition with immobilised ligand; 1 µM): 81%

CNC(=O)[C@@H]1CC[C@@H](n2c(-c3ccc4cnccc4c3)nc3ccc(C(=O)NCc4cccc(C(N)=O)c4)cc32)C1
remaining binding (binding, competition with immobilised ligand; 1 µM): 100%
